One assay has as its target alpha7 nAChR (Rattus norvegicus, UniProt Q05941). Briefly: [3H]-MLA displacement from rat hippocampal membranes. The class given is binding.
Assay [1] has as its system LPS stimulated BV2 microglia. Nature of the assay: Inhibition of NO release from LPS stimulated BV2 microglia. The class given is cell-based, murine. Put shortly:
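BV2 murine microglia (DMEM/F-12, 10% FBS, 37°C, 5% CO2) trypsinised, seeded 5×10^5 cells/well in 24-well plates, adhered overnight. Pretreated 1h serum-free with test compound (±10μM MLA or 1μM nicotine), then 10μg/ml LPS for 24h. Supernatant nitrite read immediately by Griess, A550, against NaNO2 standard. Expressed as % of LPS alone; sigmoidal fits, fixed vs variable slope compared by F-test.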

Assay [2] has as its target nicotinic binding sites on BV2 membranes. Briefly: [3H]-epibatidine saturation binding on BV2 membranes. Also noted: species or system murine. To be noted: read-out: Kd, saturation binding; BV2 microglia membranes.
Assay [3] concerns LPS stimulated BV2 microglia. Briefly: Inhibition of TNF-alpha release from LPS stimulated BV2 microglia. The class given is cell-based, murine. To be noted: flavonoid alone; 10μg/ml LPS 24h. Put shortly:
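Murine BV2 cells seeded at 5×10^5 cells/well in 24-well plates, adhered overnight, then given 1h serum-free pretreatment with test compound (±10μM MLA or 1μM nicotine) before 10μg/ml LPS for 24h. Supernatants frozen, then assayed by mouse TNF-alpha ELISA. Release expressed as % of LPS alone, normalised to resazurin viability when groups differed. Sigmoidal fits, fixed vs variable slope compared by F-test.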

Where [4] appears, read: IC50 [3H]-MLA displacement, rat hippocampal membranes, 2nM [3H]-MLA.
The mark [5] stands for this setting: pIC50 [3H]-MLA displacement, rat hippocampal membranes, 2nM [3H]-MLA.

Consider 15 compounds from article PMC4171190 (Fitoterapia, 2014).

Where two headings read alike, the source gives them in different places. Marks after values point to notes of the source that are not given here.

Usually IC50 stands for the concentration needed to halve the response being measured.

Chain of alpha7 nAChR (Q05941 23-502): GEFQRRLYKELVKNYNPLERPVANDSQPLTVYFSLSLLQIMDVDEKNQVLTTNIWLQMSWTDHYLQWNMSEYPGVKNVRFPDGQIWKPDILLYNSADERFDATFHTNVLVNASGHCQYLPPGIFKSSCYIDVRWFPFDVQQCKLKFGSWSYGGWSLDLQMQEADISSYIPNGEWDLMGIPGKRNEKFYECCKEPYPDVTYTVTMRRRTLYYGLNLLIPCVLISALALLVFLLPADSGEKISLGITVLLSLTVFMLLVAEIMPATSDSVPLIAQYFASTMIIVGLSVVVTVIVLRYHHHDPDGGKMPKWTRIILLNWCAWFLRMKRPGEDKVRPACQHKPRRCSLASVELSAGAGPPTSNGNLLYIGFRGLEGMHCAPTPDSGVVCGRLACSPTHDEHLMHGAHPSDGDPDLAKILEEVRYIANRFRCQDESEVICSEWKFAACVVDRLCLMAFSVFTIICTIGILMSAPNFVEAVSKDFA

Compound `COc1ccc(-c2oc3cc(O)cc(O)c3c(=O)c2O)cc1O` [Tamarixetin] showed an IC50 at alpha7 nAChR (setting [4]) of 238 µM.

Compound `O=c1cc(-c2ccccc2)oc2cc(O)c(O)c(O)c12` [Baicalein] gave an IC50 on alpha7 nAChR (setting [4]) of 66.1 µM.

On to `CN1CCC[C@H]1c1cccnc1` [nicotine, (-)-nicotine], for which the “effect alone on LPS induced release of inflammatory mediators” value in assay [1] (1μM, alone) is “no effect alone”. In addition, the “effect of mecamylamine on inhibition of NO release” value in assay [1] (10μM mecamylamine) is “blocked”. Moreover, the “maximal inhibition of LPS elicited release of NO” value in assay [1] (1h pretreatment, 10μg/ml LPS 24h) was approximately 20%.

On to `O=c1c(O[C@@H]2O[C@H](CO)[C@@H](O)[C@H](O)[C@H]2O)c(-c2ccc(O)c(O)c2)oc2cc(O)cc(O)c12` [Isoquercitrin], for which the IC50 on alpha7 nAChR (setting [5]) is 21.5 µM.

Regarding `COc1cc(-c2oc3cc(O)cc(O)c3c(=O)c2O)ccc1O` [Isorhamnetin], the results for the IC50 at alpha7 nAChR (setting [4]) and on alpha7 nAChR (setting [5]) were 46.5 µM and 46.6 µM, respectively.

With `O=c1c(-c2ccc(O)cc2)coc2cc(O[C@@H]3O[C@H](CO)[C@@H](O)[C@H](O)[C@H]3O)ccc12` [Daidzin], the IC50 on alpha7 nAChR (setting [4]) stood at 120 µM.

In turn, `O=c1c(O[C@@H]2O[C@H](CO)[C@@H](O)[C@H](O)[C@H]2O)c(-c2ccc(O)cc2)oc2cc(O)cc(O)c12` [Astragalin] came in with an IC50 on alpha7 nAChR (setting [4]) of 496 µM.

With `COc1cc(-c2[o+]c3cc(O)cc(O)c3cc2O[C@@H]2O[C@H](CO)[C@@H](O)[C@H](O)[C@H]2O)cc(O)c1O` [Petunidin-3-glucoside], at alpha7 nAChR (rat hippocampal membranes, 2nM [3H]-MLA), the “pIC50 [3H]-MLA displacement” value stood at 2.464 ± 0.95. Besides, the half-inhibitory concentration (IC50) at alpha7 nAChR (read-out: IC50 [3H]-MLA displacement, rat hippocampal membranes, 2nM [3H]-MLA) stood at 3430 µM.

`COc1cc(-c2[o+]c3cc(O)cc(O)c3cc2O)cc(OC)c1O` [Malvidin]: the IC50 on alpha7 nAChR was 90 µM.

Regarding `O=c1c(O)c(-c2ccc(O)c(O)c2)oc2cc(O)cc(O)c12` [Quercetin], the IC50 on alpha7 nAChR (setting [4]) is 11.4 µM; on alpha7 nAChR (setting [5]), 11.5 µM.

As to `Clc1ccc(C2CC3CCC2N3)cn1` (centres unmarked) [[^3H]-epibatidine], the Kd in assay [2] came out at 0.0065 µM.

As to `O=c1c(O)c(-c2ccc(O)c(O)c2)oc2cc(O)c(O)c(O)c12` [Quercetagetin], on alpha7 nAChR, the IC50 was 14.3 µM.

With `COc1cc(O)c2c(c1)O[C@H](c1ccc(O)cc1)CC2=O` [Sakuranetin], the “Hill slope, inhibition of TNF-alpha release” value in assay [3] is on record as -1.0 ^**. Also, the “effect of added MLA on anti-inflammatory properties (NO and TNF-alpha release)” value in assay [1] (addition of MLA, LPS stimulated BV2) is given as “no effect”. For the same compound, in assay [1] (flavonoid alone, 10μg/ml LPS 24h), the “Hill slope, inhibition of NO release” value was -1.0 ^**.

As to `COc1cc(O)c2c(=O)c(O)c(-c3ccc(O)c(O)c3)oc2c1` [Rhamnetin], the IC50 on alpha7 nAChR (setting [5]) was 1.11 µM. The “Hill slope, inhibition of TNF-alpha release” value in assay [3] is -3.5 ± 4.1.

For `O=c1c(O)c(-c2ccc(O[C@@H]3O[C@H](CO)[C@@H](O)[C@H](O)[C@H]3O)c(O)c2)oc2cc(O)cc(O)c12` [Spiraeoside], on alpha7 nAChR (setting [4]), the IC50 amounted to 8.35 µM.
